Results pooled from the literature.
Lines come from different studies, so protocols differ.
ABL1 non-phosphorylated: Tyrosine-protein kinase ABL1, non-phosphorylated (ABL1, Homo sapiens, UniProt P00519)
ABL1 Q252H non-phosphorylated: Tyrosine-protein kinase ABL1, non-phosphorylated (ABL1, Homo sapiens, UniProt P00519, Q252H)
ABL1 Y253F phosphorylated: Tyrosine-protein kinase ABL1, phosphorylated (ABL1, Homo sapiens, UniProt P00519, Y253F)
ABL1 T315I non-phosphorylated: Tyrosine-protein kinase ABL1, non-phosphorylated (ABL1, Homo sapiens, UniProt P00519, T315I)
ABL1 phosphorylated: Tyrosine-protein kinase ABL1, phosphorylated (ABL1, Homo sapiens, UniProt P00519)
ABL1 F317I phosphorylated: Tyrosine-protein kinase ABL1, phosphorylated (ABL1, Homo sapiens, UniProt P00519, F317I)
ABL1 Y253F: Tyrosine-protein kinase ABL1 (ABL1, Homo sapiens, UniProt P00519, Y253F)
ABL1 F317L phosphorylated: Tyrosine-protein kinase ABL1, phosphorylated (ABL1, Homo sapiens, UniProt P00519, F317L)
ABL1 E255K phosphorylated: Tyrosine-protein kinase ABL1, phosphorylated (ABL1, Homo sapiens, UniProt P00519, E255K)

Structure (SMILES) | target | assay | conditions | remaining binding
O=C(c1ccc(Nc2nccc(-c3cc4ccccc4s3)n2)cc1)N1CCC(N2CCCC2)CC1 | ABL1 non-phosphorylated | binding, competition with immobilised ligand | 1 µM | 18%
CCC(=O)N[C@@H]1CC[C@H](C(=O)N(C)c2ccc(-c3nc4ccccc4o3)cc2)C1 | ABL1 Q252H non-phosphorylated | cell-free assay, competition with immobilised ligand | 1 µM | 77%
CNC(=O)[C@@H]1CC[C@@H](n2c(-c3ccc4cnccc4c3)nc3ccc(C(=O)NCc4cccc(C(N)=O)c4)cc32)C1 | ABL1 Y253F phosphorylated | binding, competition with immobilised ligand | 1 µM | 100%
Nc1ncc2c(n1)-c1c([nH]c3ccc(C#CC4CC4)cc13)CCCC2 | ABL1 T315I non-phosphorylated | binding, competition with immobilised ligand | 1 µM | 79%
COc1ccc2c(O[C@@H]3C[C@H]4C(=O)N[C@]5(C(=O)O)CC5/C=C\CCCCC[C@H](NC(=O)OC5CCCC5)C(=O)N4C3)cc(-c3csc(NC(=O)C(C)C)n3)nc2c1C (stereo partly drawn) | ABL1 phosphorylated | cell-free assay, competition with immobilised ligand | 1 µM | 93%
CCN1CCN(Cc2ccc(C(=O)Nc3ccc(C)c(Oc4ccc5c(c4)CC(=O)N5)c3)cc2C(F)(F)F)CC1 | ABL1 phosphorylated | binding, competition with immobilised ligand | 1 µM | 34%
CC1CCCN1c1nccc(-c2cnn3ncccc23)n1 (stereo not drawn) | Tyrosine-protein kinase ABL1 (ABL1, Homo sapiens, UniProt P00519, F317L) | binding | 1 µM | 96%
O=C(c1ccc(Nc2ncc(Cl)c(-c3ccc(Cl)s3)n2)cc1)N1CCC(N2CCCC2)CC1 | Tyrosine-protein kinase ABL1, phosphorylated (ABL1, Homo sapiens, UniProt P00519, H396P) | binding, competition with immobilised ligand | 1 µM | 4.3%
c1cnn2ncc(-c3ccnc(N4CCC45COC5)n3)c2c1 | Tyrosine-protein kinase ABL1 (ABL1, Homo sapiens, UniProt P00519, Q252H) | binding | 1 µM | 69%
O=C(c1ccc(Nc2ncc(Cl)c(-c3cc4ccccc4s3)n2)cc1)N1CCC(N2CCCC2)CC1 | ABL1 F317I phosphorylated | binding, competition with immobilised ligand | 1 µM | 100%
CN(C)c1nccc(-c2cnn3ncccc23)n1 | ABL1 Y253F | binding | 1 µM | 86%
CCOCCn1cc(C(=O)Nc2ccc(-n3nc(-c4cccnc4)cc3C(F)(F)F)cn2)ccc1=O | ABL1 F317L phosphorylated | cell-free assay, competition with immobilised ligand | 1 µM | 79%
N[C@@H]1CCN(c2nccc(-c3cnn4ncccc34)n2)C1 | Tyrosine-protein kinase ABL1 (ABL1, Homo sapiens, UniProt P00519, E255K) | binding | 1 µM | 100%
Cc1cnc(Nc2ccc(C(=O)N3CCC(N4CCCC4)CC3)cc2)nc1-c1cc2ccccc2s1 | ABL1 Y253F phosphorylated | binding, competition with immobilised ligand | 1 µM | 0.6%
C[C@@H]1CN(c2cc(-c3nn(C)c4ccc(OC5(C)CC5)cc34)ncn2)C[C@H](C)O1 | ABL1 F317I phosphorylated | binding | 1 µM | 75%
C[C@H]1CCN(c2nccc(-c3cnn4ncccc34)n2)C1 | Tyrosine-protein kinase ABL1 (ABL1, Homo sapiens, UniProt P00519, T315I) | binding | 1 µM | 82%
O=C(NCC1CCOCC1)c1n[nH]cc1NC(=O)c1c(F)cccc1F | ABL1 E255K phosphorylated | binding, competition with immobilised ligand | 1 µM | 88%
O=C(NS(=O)(=O)c1ccc(NCC2CCOCC2)c([N+](=O)[O-])c1)c1ccc(N2CCN(Cc3ccc(C(F)(F)F)cc3-c3ccc(Cl)cc3)CC2)cc1Oc1cnc2[nH]ccc2c1 | ABL1 Q252H non-phosphorylated | cell-free assay, competition with immobilised ligand | 1 µM | 100%

Structure (SMILES) | target | assay | conditions | remaining binding
COc1cnc(Nc2cccc(S(N)(=O)=O)c2)nc1N1CCN(c2ccccc2)C(=O)C1 | ABL1 F317L phosphorylated | binding, competition with immobilised ligand | 1 µM | 97%
Cc1nc(Cc2cccc(C(F)(F)F)c2)sc1-c1ccc(C(N)=O)nc1 | ABL1 Q252H non-phosphorylated | cell-free assay, competition with immobilised ligand | 1 µM | 87%
COC(=O)Nc1nc2ccc(C(=O)c3ccccc3)cc2[nH]1 | ABL1 E255K phosphorylated | cell-free assay, competition with immobilised ligand | 10 µM | 2.2%
CN(c1nccc(-c2cnn3ncccc23)n1)C1CC1 | Tyrosine-protein kinase ABL1 (ABL1, Homo sapiens, UniProt P00519, F317I) | binding | 1 µM | 100%
CCc1ccccc1C(=O)Nc1n[nH]c2c(C)c(F)c(C3C(C#N)=C(C)N(C)C(C)=C3C#N)cc12 | ABL1 Q252H non-phosphorylated | cell-free assay, competition with immobilised ligand | 1 µM | 82%
Cc1cnn2ncc(-c3ccnc(N(C)C)n3)c2c1 | Tyrosine-protein kinase ABL1 (ABL1, Homo sapiens, UniProt P00519, M351T) | binding | 1 µM | 91%
O=C(NCCCN1CCOCC1)c1ccc(Nc2nccc(-c3cc4ccccc4s3)n2)cc1 | ABL1 phosphorylated | binding, competition with immobilised ligand | 1 µM | 37%
COc1ccnn2ncc(-c3ccnc(N(C)C)n3)c12 | ABL1 phosphorylated | binding | 1 µM | 73%
O=C(Nc1c[nH]nc1C(=O)NC1CCNCC1)c1cc(F)cc(F)c1 | Tyrosine-protein kinase ABL1, phosphorylated (ABL1, Homo sapiens, UniProt P00519, Q252H) | binding, competition with immobilised ligand | 1 µM | 99%
C[C@@H](c1ccc(-n2cnc3c(N)ncnc32)cc1)N1CCc2nn(C)c(Cc3ccccc3)c2C1=O | ABL1 T315I non-phosphorylated | binding, competition with immobilised ligand | 0.1 µM | 33%
CN1CCN(c2ccc(Nc3nccc(-c4ccccc4)n3)cc2C(F)(F)F)CC1 | ABL1 Y253F | binding | 10 µM | 16%
COc1ncc2cc3ccccc3nc2c1C#N | ABL1 F317I phosphorylated | cell-free assay, competition with immobilised ligand | 5 µM | 100%
c1cncc(-c2cccc(Nc3nccc(NC4CCCCC4)n3)c2)c1 | ABL1 phosphorylated | binding, competition with immobilised ligand | 10 µM | 32%
COc1cnc(Nc2cccc(S(N)(=O)=O)c2)nc1N1CCN(c2ccccc2)CC1 | ABL1 phosphorylated | binding, competition with immobilised ligand | 1 µM | 79%
N#Cc1ccc(Nc2ccc3[nH]c(=O)[nH]c3c2)c(Cl)c1 | Tyrosine-protein kinase ABL1, phosphorylated (ABL1, Homo sapiens, UniProt P00519, T315I) | cell-free assay, competition with immobilised ligand | 1 µM | 93%
C=CC(=O)N1CCC(C(=O)NCC(=O)N2CCN(c3nc(-c4cnc(N)nc4C(F)F)nc(N4CCOCC4)n3)CC2)CC1 | ABL1 Y253F phosphorylated | binding, competition with immobilised ligand | 1 µM | 90%
O=C(NCCCN1CCOCC1)c1ccc(Nc2ncc(Cl)c(-c3ccc(Cl)s3)n2)cc1 | Tyrosine-protein kinase ABL1, non-phosphorylated (ABL1, Homo sapiens, UniProt P00519, F317I) | binding, competition with immobilised ligand | 1 µM | 100%
N#Cc1ccccc1CSc1nnc2c(n1)[nH]c1ccccc12 | ABL1 non-phosphorylated | binding, competition with immobilised ligand | 10 µM | 86%
